# Where two headings read alike, the source gives them in different places. Marks after values point to notes of the source that are not given here.
# Columns and labels:
# S. mansoni adult worms = assay: Adult worm pair stability and egg laying in culture; type: cell-based, Schistosoma mansoni
# Procedure, shortened: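 S. mansoni adult worm pairs kept in culture with test compound at 10 μM. Pairing and egg laying expressed as mean % of DMSO control (set to 100%). Praziquantel (10 μM) served as control. Run in triplicate on two separate occasions.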
# P. falciparum 3D7 = P. falciparum 3D7 3H-hypoxanthine incorporation growth inhibition assay; type: cell-based; settings: Plasmodium falciparum, 3D7, 48 h, read-out: P. falciparum 3D7 IC50
# P. knowlesi A1H.1 = P. knowlesi A1H.1 3H-hypoxanthine incorporation growth inhibition assay; type: cell-based; settings: Plasmodium knowlesi, 48 h, read-out: P. knowlesi A1H.1 IC50
# P. berghei QIMR = assay: In vivo anti-Plasmodium efficacy in infected BALB/c mice; settings: for peripheral blood parasitemia compared to vehicle-only control mice: 25 mg/kg oral gavage twice daily for four days; for days after infection with significant reduction in parasitemia (P < 0.05): 25 mg/kg orally twice daily for four days
# Procedure, shortened: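 Female BALB/c mice, 6–8 weeks old, six per group, infected i.p. with […] P. berghei QIMR-infected erythrocytes from a passage mouse. Oral gavage of 25 mg/kg test compound in DMSO/PBS (100 μL) twice daily for four days, starting 2 h p.i. with 4 h between doses. Chloroquine 10 mg/kg oral twice daily for three days. Giemsa thin smears read daily from day 4 (>800 erythrocytes per mouse).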
# [1] = system: human Neonatal Foreskin Fibroblast (NFF) cells; settings: read-out: NFF IC50; previously published; ref Engel et al., 2015; cited from earlier work
# [2] = female BALB/c nude mice, oral 50 mg/kg; ref Yeo et al., 2007; cited from earlier work
# [3] = cited from earlier work
# [4] = system: free L. donovani promastigotes; assay: Resazurin reduction assay, L. donovani promastigotes; type: cell-based, Leishmania donovani; settings: for inhibition at 20 µM: Leishmania donovani, read-out: inhibition of free L. donovani promastigotes
# [5] = system: Human Embryonic Kidney (HEK 293) cells; settings: read-out: HEK 293 IC50; previously published; ref Engel et al., 2015; cited from earlier work
# Plasmodium parasites = assay: Ratios derived from Table 1 IC50 values; type: cell-based
# [6] = Oral pharmacokinetics in humans; type: in vivo
# [7] = Oral pharmacokinetics in mice; settings: mice dosed orally with 50 mg/kg; ref Yeo et al., 2007
# [8] = humans, 200–600 mg oral vorinostat, ref Kavanaugh et al., 2010
# [9] = humans, 15–80 mg oral panobinostat, ref Prince et al., 2009
smiles,measurement,setting,value
O=C(C1CCCCC1)N1CC(=O)N2CCc3ccccc3C2C1 (stereo not drawn) [praziquantel],effect on adult worms,S. mansoni adult worms; 10 μM,induced the death of adult worms
same,viability at 10 µM,"S. mansoni adult worms; Schistosoma mansoni, read-out: adult worm viability",10%
CCN(CC)CCCC(C)Nc1ccnc2cc(Cl)ccc12 (stereo not drawn) [Chloroquine],IC50,P. falciparum 3D7,10 nM
same,IC50,P. knowlesi A1H.1,10 nM
same,peripheral blood parasitemia,"P. berghei QIMR; 10 mg/kg orally twice daily beginning 2 h p.i., data not shown",did not develop detectable peripheral blood parasitemia
same,IC50,[1],48900 nM
O=C(CCCCCCC(=O)Nc1ccccc1)NO [Vorinostat],peripheral blood parasitemia compared to vehicle-only control mice,P. berghei QIMR,significant reduction
same,days after infection with significant reduction in parasitemia (P < 0.05),P. berghei QIMR,4 to 7 days
same,AUC0−∞,[2],619 ng⋅h/mL
same,AUC0−∞,[3]; [8],1698 ng⋅h/mL
same,Cmax,[3]; [8],658 ng/mL
O=C(/C=C/c1cccc(S(=O)(=O)Nc2ccccc2)c1)NO [Belinostat],IC50,P. falciparum 3D7,170 nM
same,IC50,P. knowlesi A1H.1,190 nM
same,inhibition at 20 µM,[4],20 to 35%
same,IC50,[1],2370 nM
same,IC50,[5],1420 nM
Cc1[nH]c2ccccc2c1CCNCc1ccc(/C=C/C(=O)NO)cc1 [Panobinostat],IC50,P. falciparum 3D7,4 nM
same,IC50,P. knowlesi A1H.1,9 nM
same,greater inhibitory potency against Plasmodium parasites in vitro than vorinostat,Plasmodium parasites; from Table 1 IC50 values,40–60 fold
same,inhibition at 20 µM,[4],20 to 35%
same,inhibition at 10 µM,"S. mansoni adult worms; Schistosoma mansoni, read-out: inhibition of adult worm pairing",30 to 40%
same,inhibition at 10 µM,"S. mansoni adult worms; Schistosoma mansoni, read-out: inhibition of egg production",~50%
same,peripheral blood parasitemia compared to vehicle-only control mice,P. berghei QIMR,significant reduction
same,reduction in mean peripheral parasitemia compared to vehicle-only control,"P. berghei QIMR; 25 mg/kg oral gavage twice daily, days 4-10",2–3 fold
same,survival compared to vehicle control group,"P. berghei QIMR; 25 mg/kg oral gavage twice daily, p = 0.0013",significantly improved
same,days after infection with significant reduction in parasitemia (P < 0.05),P. berghei QIMR,4 to 10 days
same,half-life in humans compared to mice,[6]; from Table 2 values,6–10 fold
same,oral bioavailability (F%) in humans compared to mice,[6]; from Table 2 values,approximately five
same,Cmax,"[6]; human, in vivo, po, 20 mg",~70 nM
same,IC50,[1],70 nM
same,IC50,[5],180 nM
same,adverse effects in humans,"[3]; 20 mg oral dose, ref FARYDAK product sheet (Novartis)",adverse effects are commonly reported
same,AUC0−∞,[3]; [9],183–373 ng⋅h/mL
same,Cmax,[3]; [9],23 to 71 ng/mL
same,t1/2,[3]; [9],16–30 ^d h
same,mean Cmax,"[3]; humans, single oral dose 20 mg, ref European Medicines Agency, 2015",24.3 (±12) ng/mL
same,half-life longer than vorinostat,[7],> 2 fold
C/C=C1\NC(=O)[C@H]2CSSCC/C=C/[C@H](CC(=O)N[C@H](C(C)C)C(=O)N2)OC(=O)[C@H](C(C)C)NC1=O [Romidepsin],IC50,P. falciparum 3D7,140 nM
same,IC50,P. knowlesi A1H.1,210 nM
same,selectivity for the parasite over NFF or HEK 293 cells,"Plasmodium parasites; P. knowlesi vs human cells, in abstract",not selective
same,inhibition of free L. donovani promastigotes,[4]; 20 μM,no growth inhibition
same,inhibition of adult worm pairing,S. mansoni adult worms; 10 μM,completely inhibited
same,inhibition of egg production,S. mansoni adult worms; 10 μM,completely inhibited
same,IC50,[1],1 nM
same,IC50,[5],< 5 nM
